Source: ChEMBL document CHEMBL5365542, “Difluoromethyl-1,3,4-oxadiazoles Are Selective, Mechanism-Based, and Essentially Irreversible Inhibitors of Histone Deacetylase 6” (J Med Chem, 2023)
Active and inactive are the calls of the source. No cut-off for these calls is given here.

Assays:
[1] = target: T1, Protein deacetylase HDAC6 (Homo sapiens, UniProt Q9UBN7); experiment: Inhibition of N-terminal GST tagged human recombinant HDAC6 (1 to 1215 residues) expressed in Sf9 insect cells using Z-Lys(Ac)-AMC as fluorogenic substrate preincubated for 60 mins followed by substrate addition and measured after 90 mins by microplate reader analysis
T1 sequence (Q9UBN7 whole entry): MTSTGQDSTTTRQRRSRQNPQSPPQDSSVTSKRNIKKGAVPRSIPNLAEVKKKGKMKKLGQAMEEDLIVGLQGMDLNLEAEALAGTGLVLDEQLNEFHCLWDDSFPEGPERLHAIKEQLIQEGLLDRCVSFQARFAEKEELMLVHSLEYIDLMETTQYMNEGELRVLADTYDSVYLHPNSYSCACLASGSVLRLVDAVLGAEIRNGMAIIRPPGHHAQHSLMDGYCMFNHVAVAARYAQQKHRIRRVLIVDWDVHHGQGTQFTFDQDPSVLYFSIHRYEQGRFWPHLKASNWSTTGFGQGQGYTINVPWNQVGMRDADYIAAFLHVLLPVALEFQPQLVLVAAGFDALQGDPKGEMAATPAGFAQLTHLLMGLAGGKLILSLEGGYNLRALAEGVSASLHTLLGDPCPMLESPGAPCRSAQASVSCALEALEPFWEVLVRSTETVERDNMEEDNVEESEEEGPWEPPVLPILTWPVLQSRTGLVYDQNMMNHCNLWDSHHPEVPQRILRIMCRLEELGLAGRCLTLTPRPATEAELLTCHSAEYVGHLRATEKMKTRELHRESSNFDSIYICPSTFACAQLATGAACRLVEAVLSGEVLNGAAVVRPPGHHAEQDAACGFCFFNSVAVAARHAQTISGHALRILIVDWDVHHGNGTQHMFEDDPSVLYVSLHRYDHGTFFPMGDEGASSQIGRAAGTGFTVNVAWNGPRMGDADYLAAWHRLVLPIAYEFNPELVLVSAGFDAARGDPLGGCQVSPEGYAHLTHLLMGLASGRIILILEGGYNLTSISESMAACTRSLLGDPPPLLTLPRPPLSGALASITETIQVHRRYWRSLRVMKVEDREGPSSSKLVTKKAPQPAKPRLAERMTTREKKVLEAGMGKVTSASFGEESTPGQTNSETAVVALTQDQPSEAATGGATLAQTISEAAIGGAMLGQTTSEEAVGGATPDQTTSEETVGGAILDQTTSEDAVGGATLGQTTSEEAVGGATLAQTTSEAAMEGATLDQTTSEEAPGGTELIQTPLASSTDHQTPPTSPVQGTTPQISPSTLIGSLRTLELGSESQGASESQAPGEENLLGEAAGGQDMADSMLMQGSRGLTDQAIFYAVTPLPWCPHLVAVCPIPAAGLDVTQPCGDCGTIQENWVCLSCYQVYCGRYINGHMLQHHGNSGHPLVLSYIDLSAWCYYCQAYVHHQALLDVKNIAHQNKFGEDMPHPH

[2] = target: Histone deacetylase 3/Nuclear receptor corepressor 2 (HDAC3/NCoR2) (Homo sapiens) (UniProt O15379+Q9Y618); experiment: Inhibition of C-terminal His-tagged human HDAC3 (1 to 428 residues)/N-terminal GST tagged human NcoR2 (395 to 489 residues) expressed in Sf9 insect cells using Z-Lys(Ac)-AMC as fluorogenic substrate at 10 uM preincubated for 60 mins followed by substrate addition and measured after 90 mins by microplate reader analysis relative to control; details: time 150.0 min
Summary of the method: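 Human recombinant enzyme was preincubated with 3-fold inhibitor dilutions for 60 min at 25 °C in Tris-HCl pH 8.0 buffer with BSA. ZMAL (75 μM solution) was then added, and the mix was incubated 90 min at 37 °C (max 1% DMSO). Trypsin was added for 30 min at 37 °C, and fluorescence was read at ex 355/em 460. Tested at least twice in duplicate.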

[3] = target: T1, Protein deacetylase HDAC6; experiment: Inhibition of N-terminal GST tagged human recombinant HDAC6 (1 to 1215 residues) expressed in Sf9 insect cells using Z-Lys(Ac)-AMC as fluorogenic substrate preincubated for 5 mins followed by substrate addition and measured after 90 mins by microplate reader analysis
[4] = system: T2, Histone deacetylase 6 (Danio rerio), F8W4B7 [Y745F]; experiment: Irreversible inhibition of Danio rerio HDAC6 Y745F mutant catalytic domain 2 assessed as enzyme catalysed ring opening by measuring reduction in 2-(benzylamino)-N'-(2,2,2-trifluoroacetyl)pyrimidine-5-carbohydrazide formation at 100 uM incubated overnight by LC-MS analysis
T2 sequence (whole entry): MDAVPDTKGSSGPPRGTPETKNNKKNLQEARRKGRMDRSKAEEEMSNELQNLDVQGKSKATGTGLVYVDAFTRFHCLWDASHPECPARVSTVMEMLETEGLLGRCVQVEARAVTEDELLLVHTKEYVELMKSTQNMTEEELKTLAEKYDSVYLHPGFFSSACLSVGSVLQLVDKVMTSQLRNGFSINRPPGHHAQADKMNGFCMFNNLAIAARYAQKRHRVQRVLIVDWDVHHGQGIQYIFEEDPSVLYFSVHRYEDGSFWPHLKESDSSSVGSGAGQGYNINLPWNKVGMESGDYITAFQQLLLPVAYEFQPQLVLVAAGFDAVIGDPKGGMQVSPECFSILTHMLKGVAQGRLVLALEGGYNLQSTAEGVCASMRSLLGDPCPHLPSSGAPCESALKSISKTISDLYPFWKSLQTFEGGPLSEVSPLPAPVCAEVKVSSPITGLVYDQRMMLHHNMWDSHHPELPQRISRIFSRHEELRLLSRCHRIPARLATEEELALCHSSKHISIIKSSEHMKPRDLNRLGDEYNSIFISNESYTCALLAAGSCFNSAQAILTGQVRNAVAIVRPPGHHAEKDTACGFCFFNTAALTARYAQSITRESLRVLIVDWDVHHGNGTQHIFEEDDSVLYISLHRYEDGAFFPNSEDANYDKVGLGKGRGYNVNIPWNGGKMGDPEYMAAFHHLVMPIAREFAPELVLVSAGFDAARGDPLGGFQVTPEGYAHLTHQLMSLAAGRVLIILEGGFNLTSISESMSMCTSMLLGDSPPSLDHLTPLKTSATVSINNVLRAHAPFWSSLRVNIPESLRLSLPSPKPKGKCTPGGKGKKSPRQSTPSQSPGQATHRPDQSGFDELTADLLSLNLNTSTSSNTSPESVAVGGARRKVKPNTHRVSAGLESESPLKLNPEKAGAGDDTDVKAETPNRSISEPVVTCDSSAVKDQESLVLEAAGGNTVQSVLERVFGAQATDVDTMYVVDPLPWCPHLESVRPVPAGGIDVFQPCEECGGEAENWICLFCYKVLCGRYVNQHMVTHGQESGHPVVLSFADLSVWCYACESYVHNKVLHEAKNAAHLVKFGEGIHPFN
Summary of the method: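 Zebrafish HDAC6 CD2 mutants were made by site-directed mutagenesis and expressed in BL21(DE3). Enzyme at 50 μM was incubated overnight with 100 μM inhibitor in 50 mM HEPES pH 7.5, 100 mM KCl, 1 mM TCEP, 5% glycerol; an enzyme-free control was included. Protein was methanol-precipitated and filtered, and products were analysed by C18 UPLC-MS with a 2-min gradient.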

Compound | IC50 [1] [nM] | inhibition [2] [%] | IC50 [3] [nM] | inhibition [4]
FC(F)c1nnc(-c2cnc(NCc3ccccc3)nc2)o1 | 193 | < 15 | 347 | inactive
FC(F)(F)c1nnc(-c2cnc(NCc3ccccc3)nc2)o1 | 531 | < 15 | 840 | inactive
